{
  "source": "ChEMBL document CHEMBL3259660",
  "about": "“Haloemodin as novel antibacterial agent inhibiting DNA gyrase and bacterial topoisomerase I” (J Med Chem, 2014)",
  "key": {"[1]": {"test_system": "Staphylococcus epidermidis", "experiment": "Antibacterial activity against methicillin-resistant Staphylococcus epidermidis assessed as growth inhibition by agar dilution assay", "format": "functional", "procedure,_shortened": "(§1)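 CLSI agar dilution MIC against aerobic and anaerobic strains. Test compounds were dissolved in DMSO and reference antibiotics in sterile water. MIC was taken as the lowest concentration showing no bacterial growth. Each MIC was determined at least twice on separate days, and the higher value was reported. E. coli PQ 37 was cultured in LA medium.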"}, "[2]": {"test_system": "Enterococcus faecalis", "experiment": "microbe, parasite or virus in culture", "format": "functional", "conditions": "ATCC 29212"}, "[3]": {"test_system": "Enterococcus faecium", "experiment": "Antibacterial activity against vancomycin-sensitive Enterococcus faecium assessed as growth inhibition by agar dilution assay", "format": "functional"}, "[4]": {"test_system": "Streptococcus pneumoniae", "experiment": "Antibacterial activity against Streptococcus pneumoniae assessed as growth inhibition by agar dilution assay", "format": "functional", "procedure,_shortened": "(§2)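 Agar dilution MIC per CLSI (aerobic and anaerobic methods); compounds dissolved in DMSO, reference antibiotics in sterile water. MIC taken as lowest concentration with no visible growth; determined at least twice on separate days, higher value reported. Clinical isolate ranges summarized as MIC50/MIC90.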"}, "[5]": {"test_system": "Escherichia coli", "experiment": "Antibacterial activity against Escherichia coli ATCC 25922 assessed as growth inhibition by agar dilution assay", "format": "functional", "procedure,_shortened": "as §2"}, "[6]": {"test_system": "Pseudomonas aeruginosa", "experiment": "Antibacterial activity against Pseudomonas aeruginosa assessed as growth inhibition by agar dilution assay", "format": "functional", "procedure,_shortened": "as §1"}, "[7]": {"test_system": "Bacteroides fragilis", "experiment": "Antibacterial activity against Bacteroides fragilis assessed as growth inhibition by agar dilution assay", "format": "functional", "procedure,_shortened": "as §2"}, "[8]": {"test_system": "Escherichia coli", "experiment": "Antibacterial activity against Escherichia coli assessed as growth inhibition by agar dilution assay", "format": "functional, organism-based", "procedure,_shortened": "as §2"}, "[9]": {"test_system": "Escherichia coli", "experiment": "Antibacterial activity against Escherichia coli assessed as growth inhibition at <0.256 mg/ml by agar dilution assay", "format": "functional, organism-based"}, "[10]": {"test_system": "Escherichia coli", "experiment": "Antibacterial activity against Escherichia coli assessed as growth inhibition by agar dilution assay in presence of 0.002 mg/ml OM permeabilizer PBMN", "format": "functional"}, "[11]": {"test_system": "Staphylococcus aureus", "experiment": "In vivo antibacterial activity against Staphylococcus aureus in New zealand rabbit keratitis model assessed as suppression of conjuctival congestion, conjuctival chemosis, infiltration, operative ulcer area and depth at 4.3 mg/ml administered topically every 4 hrs for four doses every day for 10 days starting 24 hrs post-infection by slit lamp biomicroscopy", "format": "functional, organism-based", "procedure,_shortened": "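NZW rabbits (2.0−3.0 kg), anesthetized with iv sodium pentobarbital 30 mg/kg, given intracorneal S. aureus (about 7.5 × 10^6 CFU) from an overnight LB culture. Starting 24 h post-infection, 30 μL drops applied topically per eye every 4 h, four doses daily (8 a.m.–8 p.m.), for 10 days, masked. Test compound in PEG–water (1:1). Slit-lamp biomicroscopy before and after.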"}, "[12]": {"experiment": "Cytotoxicity against CHL cells assessed as cell viability at 0.064 mg/ml after 24 hrs by MTT assay", "format": "cell-based, Cricetulus griseus", "conditions": "chinese hamster", "procedure,_shortened": "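CHL fibroblasts seeded at about 5 × 10^4 cells/mL, incubated overnight at 37 °C, 5% CO2, then exposed to compound at different concentrations for 24 h. Viability read by MTT, absorbance at 570 nm, relative to cells in medium alone (100%). Triplicate.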"}, "[13]": {"target": "T1, DNA topoisomerase 1 (Escherichia coli (strain K12)) (UniProt P06612)", "T1 sequence (whole entry)": "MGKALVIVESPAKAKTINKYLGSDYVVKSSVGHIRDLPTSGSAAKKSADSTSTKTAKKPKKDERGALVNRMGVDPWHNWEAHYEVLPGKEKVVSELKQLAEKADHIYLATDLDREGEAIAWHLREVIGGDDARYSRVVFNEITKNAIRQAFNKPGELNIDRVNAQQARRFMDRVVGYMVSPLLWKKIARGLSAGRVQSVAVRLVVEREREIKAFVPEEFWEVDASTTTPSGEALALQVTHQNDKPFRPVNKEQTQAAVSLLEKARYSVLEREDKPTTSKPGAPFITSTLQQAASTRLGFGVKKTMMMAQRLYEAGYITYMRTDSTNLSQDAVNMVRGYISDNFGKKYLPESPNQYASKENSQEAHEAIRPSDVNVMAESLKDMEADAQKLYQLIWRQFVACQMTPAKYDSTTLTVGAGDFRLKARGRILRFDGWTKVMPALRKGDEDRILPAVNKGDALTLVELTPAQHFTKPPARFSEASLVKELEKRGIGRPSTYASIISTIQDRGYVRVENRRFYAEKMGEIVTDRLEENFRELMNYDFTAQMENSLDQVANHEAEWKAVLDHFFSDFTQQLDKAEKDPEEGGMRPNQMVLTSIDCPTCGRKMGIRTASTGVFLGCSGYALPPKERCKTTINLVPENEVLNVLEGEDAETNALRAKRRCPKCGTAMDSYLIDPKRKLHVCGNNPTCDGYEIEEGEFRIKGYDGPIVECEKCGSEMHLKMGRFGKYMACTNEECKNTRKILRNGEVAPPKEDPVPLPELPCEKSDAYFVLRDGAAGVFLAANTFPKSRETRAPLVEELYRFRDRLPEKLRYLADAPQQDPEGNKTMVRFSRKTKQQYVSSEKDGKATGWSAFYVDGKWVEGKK", "experiment": "Inhibition of Escherichia coli topoisomerase 1-mediated pHOT-1 DNA relaxation treated with pHOT-1 substrate for 15 mins prior to enzyme addition for 30 mins by agarose gel electrophoresis"}, "[14]": {"target": "T1, DNA topoisomerase 1 (Escherichia coli (strain K12))", "experiment": "Inhibition of Escherichia coli topoisomerase 1-mediated pHOT-1 DNA relaxation at >90 uM treated with pHOT-1 substrate for 15 mins prior to enzyme addition for 30 mins by agarose gel electrophoresis"}, "[15]": {"target": "T2, DNA topoisomerase 1 (Homo sapiens, UniProt P11387)", "T2 sequence (P11387 whole entry)": "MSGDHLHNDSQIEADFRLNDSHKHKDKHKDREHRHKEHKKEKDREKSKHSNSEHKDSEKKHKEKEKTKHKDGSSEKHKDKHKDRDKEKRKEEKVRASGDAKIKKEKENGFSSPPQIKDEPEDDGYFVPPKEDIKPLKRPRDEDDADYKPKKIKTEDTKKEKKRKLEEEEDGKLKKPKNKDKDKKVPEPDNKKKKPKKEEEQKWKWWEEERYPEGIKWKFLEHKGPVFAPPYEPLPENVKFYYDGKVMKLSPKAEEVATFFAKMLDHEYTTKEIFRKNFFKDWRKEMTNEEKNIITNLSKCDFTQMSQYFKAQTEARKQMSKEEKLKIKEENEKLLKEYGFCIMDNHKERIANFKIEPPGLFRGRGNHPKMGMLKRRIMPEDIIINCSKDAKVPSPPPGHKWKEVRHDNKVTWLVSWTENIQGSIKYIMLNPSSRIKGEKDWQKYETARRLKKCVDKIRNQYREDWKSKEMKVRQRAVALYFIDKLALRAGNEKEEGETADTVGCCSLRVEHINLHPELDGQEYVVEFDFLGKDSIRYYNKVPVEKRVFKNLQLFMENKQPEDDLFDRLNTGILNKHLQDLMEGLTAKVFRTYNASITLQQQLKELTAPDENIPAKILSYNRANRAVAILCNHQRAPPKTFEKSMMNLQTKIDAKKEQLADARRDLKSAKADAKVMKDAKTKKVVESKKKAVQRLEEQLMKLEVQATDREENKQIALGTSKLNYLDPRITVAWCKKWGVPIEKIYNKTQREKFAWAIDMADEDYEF", "experiment": "Inhibition of human topoisomerase 1-mediated pHOT-1 DNA relaxation at 10 to 150 uM treated with pHOT-1 substrate for 15 mins prior to enzyme addition for 30 mins by agarose gel electrophoresis", "conditions": "0.5 h"}, "[16]": {"test_system": "Staphylococcus aureus", "experiment": "Antibacterial activity against Staphylococcus aureus ATCC 29213 assessed as growth inhibition by agar dilution assay", "format": "functional", "procedure,_shortened": "as §2"}},
  "note": "The source made the active and inactive calls. No cut-off for these calls is given here.",
  "data": [
    {"smiles": "Cc1cc(O)c2c(c1)C(=O)c1c(I)c(O)c(I)c(O)c1C2=O", "values": [
      {"measurement": "MIC", "setting": "[1]", "value": 4, "unit": "µg/mL"},
      {"measurement": "MIC", "setting": "[2]", "value": 16, "unit": "µg/mL"},
      {"measurement": "MIC", "setting": "[3]", "value": 16, "unit": "µg/mL"},
      {"measurement": "MIC", "setting": "[4]", "value": 32, "unit": "µg/mL"},
      {"measurement": "MIC", "setting": "[5]", "value": "> 256", "unit": "µg/mL"},
      {"measurement": "MIC", "setting": "[6]", "value": "> 256", "unit": "µg/mL"},
      {"measurement": "MIC", "setting": "[7]", "value": 64, "unit": "µg/mL"},
      {"measurement": "growth inhibition (GI)", "setting": "[8]", "value": "inactive"},
      {"measurement": "growth inhibition (GI)", "setting": "[9]", "value": "inactive"},
      {"measurement": "MIC", "setting": "[10]", "value": 8, "unit": "µg/mL"},
      {"measurement": "inhibition", "setting": "[11]", "value": "Active"},
      {"measurement": "Activity", "setting": "[12]", "value": "Non-toxic"},
      {"measurement": "inhibition", "setting": "[13]", "value": "Dose-dependent effect"},
      {"measurement": "inhibition", "setting": "[14]", "value": "Active"},
      {"measurement": "inhibition (INH)", "setting": "[15]", "value": "Not Active"},
      {"measurement": "MIC", "setting": "[16]", "value": 8, "unit": "µg/mL"}
    ]}
  ]
}
